According to ChEMBL document CHEMBL1129573, “Structure-activity relationships in a series of substituted indolocarbazoles: topoisomerase I and protein kinase C inhibition and antitumoral and antimicrobial properties” (J Med Chem, 1996):
Values after ≈ are worked out from the molar mass of the structure shown. Values joined by “and” are separate entries in the source; they are usually repeats but may differ in a detail not shown here. Identical values can stand only once.

What was measured:
Bacillus cereus = assay: Antimicrobial activity on Bacillus cereus; assay type: functional
[1] = Inhibition of Protein Kinase A (PKA).
In short: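 PKA (1 μg/mL) phosphorylating histone IIa (1 mg/mL) with 10 μM ATP plus [γ32P]ATP, 5 mM MgCl2, 50 mM Tris pH 7.0, at 30 °C for 12 min. Stopped with 12% TCA with BSA carrier, reprecipitated. 32P incorporated into histone counted by scintillation; triplicate.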

P388 = assay: Antiproliferative activity against P388 Murine Leukemia cells; assay type: functional, cell-based; settings: Mus musculus
B16 [2] = assay: Antiproliferative activity against B16 mouse melanoma cells; assay type: functional, cell-based
In short: (§1)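 B16 mouse melanoma cells (EMEM, 10% FCS, 37 °C, 5% CO2) plated at 200 cells/dish, adhered 20 h, then exposed 24 h to increasing drug concentrations. Drug medium removed, PBS wash, 12 days regrowth in fresh medium.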

[3] = test system: DNA topoisomerase II (Bos taurus); assay: Inhibitory activity towards Topoisomerase 2 from calf thymus
[4] = molecular target: Protein kinase C alpha type (Homo sapiens, UniProt P17252); assay: Inhibition of Protein Kinase C(PKC)
In short: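 Procedure a: PKC (0.5 μg/mL) with histone IIIs (2.4 mg/mL), 10 μM ATP plus [γ32P]ATP, 10 mM MgCl2, 0.1 mM CaCl2, phosphatidylserine and diacylglycerol (10 mg/mL each), 50 mM Tris pH 7.5, at 30 °C for 12 min. TCA precipitation, histone-bound 32P counted by scintillation; triplicate.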

[5] = test system: DNA topoisomerase I (Bos taurus); assay: Inhibitory activity towards Topoisomerase 1 from calf thymus.
B16 [6] = assay: Compound was evaluated for antiproliferative activity against B16 mouse melanoma cells *= Partially precipitated in DMSO; assay type: functional, cell-based; in short: as §1
Mus musculus [7] = assay: Antitumor activity against mice with B16 melanoma was assessed from the ratio of median survival time of treated animals (T) to controls animals, at 2 mg/Kg; assay type: functional
In short: (§2)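 Male B6D2F1 mice given 0.5 × 10⁶ B16 melanoma cells subcutaneously on the dorsum on day 0 (cells maintained in MEM culture). Drug given intraperitoneally on days 1, 5 and 9. Controls received DMSO–olive oil solvent. Six mice per treated group, 12 controls. Median survival time compared with controls, reported as oncostatic index T/C × 100.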

Mus musculus [8] = assay: Antitumor activity against mice with B16 melanoma was assessed from the ratio of median survival time of treated animals (T) to controls animals, at 16 mg/Kg; assay type: functional; in short: as §2
Mus musculus [9] = assay: In vivo efficacy study on mice with B16 Melanoma cells determined after administration of 16 mg/kg/day dosage; assay type: functional, Melanoma cell; in short: as §2
Mus musculus [10] = assay: Antitumor activity against mice with P388 leukemia cell was assessed from the ratio of median survival time of treated animals (T) to controls animals, at 16 mg/Kg; assay type: functional
In short: (§3)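 Male B6D2F1 mice injected intraperitoneally with 1×10^6 P388 leukemia cells on day 0 (line kept by weekly intraperitoneal passage in male DBA/2 mice). Drug given intraperitoneally on days 1, 5 and 9. Controls received DMSO–olive oil solvent. Six mice per treated group, 12 controls. Median survival time compared with controls, reported as oncostatic index T/C × 100.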

Mus musculus [11] = assay: In vivo efficacy study on mice with P388 Leukemia Cells determined after administration of 16 mg/kg/day dosage; assay type: functional; in short: as §3
Mus musculus [12] = assay: In vivo efficacy study on mice with B16 Melanoma Cells determined after administration of 64 mg/kg/day dosage; assay type: functional; in short: as §2
Mus musculus [13] = assay: Antitumor activity against mice with P388 leukemia cell was assessed from the ratio of median survival time of treated animals (T) to controls animals, at 64 mg/Kg; assay type: functional; in short: as §3
Mus musculus [14] = assay: In vivo efficacy study on mice with P388 Leukemia Cells determined after administration of 2 mg/kg/day dosage; assay type: functional; in short: as §3
Mus musculus [15] = assay: In vivo efficacy study on mice with B16 Melanoma cells determined after administration of 2 mg/kg/day dosage; assay type: functional, Melanoma cell; in short: as §2
Mus musculus [16] = assay: Antitumor activity against mice with P388 leukemia cell was assessed from the ratio of median survival time of treated animals (T) to controls animals, at 2 mg/Kg; assay type: functional; in short: as §3
Mus musculus [17] = assay: In vivo efficacy study on mice with P388 Leukemia Cells determined after administration of 64 mg/kg/day dosage; assay type: functional; in short: as §3
Mus musculus [18] = assay: Antitumor activity against mice with B16 melanoma was assessed from the ratio of median survival time of treated animals (T) to controls animals, at 64 mg/Kg; assay type: functional; in short: as §2
Mus musculus [19] = assay: In vivo efficacy study on mice with B16 Melanoma cells determined after administration of 64 mg/kg/day dosage; assay type: functional, Melanoma cell; in short: as §2

Row | SMILES | MIC (Bacillus cereus) | IC50 [1] | IC50 (P388) | IC50 (B16 [2]) | MIC [3] | IC50 [4] | MIC [5] | further results
1 | O=C1NC(O)c2c1c1c3cccc(Cl)c3[nH]c1c1[nH]c3c(Cl)cccc3c21 (configuration not stated) | > 50 µg/mL | > 100 µM | 9 µM | 8.4 µM | > 10 µg/mL | > 100 µM | > 10 µg/mL | –
2 | NNC(=O)NN1C(=O)c2c(c3c4ccccc4[nH]c3c3[nH]c4ccccc4c23)C1=O | 50 µg/mL (≈ 126 µM) | – | > 10 µM | – | – | 78 µM | – | IC50 (B16 [6]): 75 µM
3 | NN1C(=O)c2c(c3c4ccccc4[nH]c3c3[nH]c4ccccc4c23)C1=O | > 50 µg/mL | 44.6 µM | > 10 µM | > 250 µM | – | 43.5 µM | – | –
4 | O=C1c2c(c3c4ccccc4[nH]c3c3[nH]c4ccccc4c23)C(=O)N1O | > 50 µg/mL | 41.5 µM | > 10 µM | 4.6 µM | > 10 µg/mL | 79.2 µM | > 10 µg/mL | T/C x100 (Mus musculus [7]): 112; T/C x100 (Mus musculus [8]): 128; Mean survival in days (Mus musculus [9]): 31.5; T/C x100 (Mus musculus [10]): 100; Mean survival in days (Mus musculus [11]): 11; Mean survival in days (Mus musculus [12]): 27.5; T/C x100 (Mus musculus [13]): 100; Mean survival in days (Mus musculus [14]): 11.5; Mean survival in days (Mus musculus [15]): 27.5; T/C x100 (Mus musculus [16]): 104; Mean survival in days (Mus musculus [17]): 11; T/C x100 (Mus musculus [18]): 112
5 | O=C1NC(=O)c2c1c1c3ccccc3[nH]c1c1[nH]c3ccccc3c21 [STAUROSPORINE AGLYCON] | > 50 µg/mL | 60 µM | 4 µM | > 100 µM | – | – | – | –
6 | O=C1NC(=O)c2c1c1c3cccc(Cl)c3[nH]c1c1[nH]c3c(Cl)cccc3c21 | > 50 µg/mL | > 100 µM | > 10 µM | 24 µM | – | > 100 µM | – | –
7 | O=C1c2c(c3c4ccccc4[nH]c3c3[nH]c4ccccc4c23)C(=O)N1CCO | > 50 µg/mL | – | 7 µM | > 150 µM | > 10 µg/mL | > 100 µM | > 10 µg/mL | –
8 | CO[C@H]1[C@H](O)[C@@H](O)[C@H](n2c3c(Cl)cccc3c3c4c(c5c6cccc(Cl)c6[nH]c5c32)C(=O)NC4=O)O[C@@H]1CO [REBECCAMYCIN] | 6.25 µg/mL (≈ 11 µM) | > 100 µM | 0.3 µM | 0.48 µM | – | – | – | T/C x100 (Mus musculus [7]): 124; T/C x100 (Mus musculus [8]): 112; Mean survival in days (Mus musculus [9]): 27.5 and 26; T/C x100 (Mus musculus [10]): 150; Mean survival in days (Mus musculus [11]): 16.5; T/C x100 (Mus musculus [13]): 164; Mean survival in days (Mus musculus [14]): 15; Mean survival in days (Mus musculus [15]): 30.5; T/C x100 (Mus musculus [16]): 136; Mean survival in days (Mus musculus [17]): 18; T/C x100 (Mus musculus [18]): 106
9 | O=C1NCc2c1c1c3ccccc3[nH]c1c1[nH]c3ccccc3c21 [STAUROSPORINONE] | > 50 µg/mL | 25.7 µM | 4 µM | 4.8 µM | – | – | – | T/C x100 (Mus musculus [7]): 94; T/C x100 (Mus musculus [8]): 122; Mean survival in days (Mus musculus [9]): 30; T/C x100 (Mus musculus [10]): 100; Mean survival in days (Mus musculus [11]): 11; Mean survival in days (Mus musculus [19]): 26; T/C x100 (Mus musculus [13]): 104; Mean survival in days (Mus musculus [14]): 11; Mean survival in days (Mus musculus [15]): 23; T/C x100 (Mus musculus [16]): 100; Mean survival in days (Mus musculus [17]): 11.5; T/C x100 (Mus musculus [18]): 106
10 | O=CNN1C(=O)c2c(c3c4cccc(Cl)c4[nH]c3c3[nH]c4c(Cl)cccc4c23)C1=O | > 50 µg/mL | – | > 10 µM | – | – | > 100 µM | – | –
11 | NN1C(=O)c2c(c3c4cccc(Cl)c4[nH]c3c3[nH]c4c(Cl)cccc4c23)C1=O | – | – | > 10 µM | 17 µM | > 10 µg/mL | > 100 µM | > 10 µg/mL | –

Further lines, with some results ahead:

Row | MIC (Bacillus cereus) | IC50 [1] | IC50 (P388) | IC50 (B16 [2]) | MIC [3] | IC50 [4] | MIC [5] | SMILES | further results
12 | 12.5 µg/mL (≈ 25.6 µM) | – | 3 µM | – | > 10 µg/mL | 3.7 µM | 0.01 µg/mL (≈ 0.0205 µM) | COC1C(CO)OC(n2c3ccccc3c3c4c(c5c6ccccc6[nH]c5c32)CNC4=O)C(O)C1O (configuration not stated) | –
13 | 6.25 µg/mL (≈ 19.1 µM) | 34 µM | 0.3 µM | – | – | – | – | O=C1NC(O)c2c1c1c3ccccc3[nH]c1c1[nH]c3ccccc3c21 (configuration not stated) | –
14 | 0.8 µg/mL (≈ 1.37 µM) | – | 0.1 µM | 0.3 µM | > 10 µg/mL | > 100 µM | 0.1 µg/mL (≈ 0.171 µM) | COC1C(CO)OC(n2c3c(Cl)cccc3c3c4c(c5c6cccc(Cl)c6[nH]c5c32)C(=O)N(N)C4=O)C(O)C1O (configuration not stated) | –
15 | > 50 µg/mL | > 100 µM | 3.5 µM | 17.5 µM | > 10 µg/mL | > 100 µM | 1 µg/mL (≈ 1.99 µM) | CO[C@H]1[C@H](O)[C@@H](O)[C@H](n2c3ccccc3c3c4c(c5c6ccccc6[nH]c5c32)C(=O)NC4=O)O[C@@H]1CO | –
16 | 3.1 µg/mL (≈ 5.29 µM) | – | 0.5 µM | 0.7 µM | > 10 µg/mL | 68 µM | 0.3 µg/mL (≈ 0.512 µM) | COC1C(CO)OC(n2c3c(Cl)cccc3c3c4c(c5c6cccc(Cl)c6[nH]c5c32)C(=O)N(O)C4=O)C(O)C1O (configuration not stated) | –
17 | 3.1 µg/mL (≈ 5.05 µM) | – | 0.3 µM | – | > 10 µg/mL | > 100 µM | 1 µg/mL (≈ 1.63 µM) | COC1C(CO)OC(n2c3c(Cl)cccc3c3c4c(c5c6cccc(Cl)c6[nH]c5c32)C(=O)N(NC=O)C4=O)C(O)C1O (configuration not stated) | –
18 | 50 µg/mL (≈ 136 µM) | – | 3.5 µM | > 100 µM | > 10 µg/mL | > 100 µM | 1 µg/mL (≈ 2.71 µM) | O=CNN1C(=O)c2c(c3c4ccccc4[nH]c3c3[nH]c4ccccc4c23)C1=O | –
19 | 50 µg/mL (≈ 96.8 µM) | – | 0.3 µM | 4.1 µM | > 10 µg/mL | > 100 µM | 0.1 µg/mL (≈ 0.194 µM) | COC1C(CO)OC(n2c3ccccc3c3c4c(c5c6ccccc6[nH]c5c32)C(=O)N(N)C4=O)C(O)C1O (configuration not stated) | –
20 | 25 µg/mL (≈ 48.3 µM) | – | 3 µM | 5.8 µM | > 10 µg/mL | 40 µM | 0.1 µg/mL (≈ 0.193 µM) | COC1C(CO)OC(n2c3ccccc3c3c4c(c5c6ccccc6[nH]c5c32)C(=O)N(O)C4=O)C(O)C1O (configuration not stated) | –
21 | 25 µg/mL (≈ 45.9 µM) | – | 0.3 µM | – | > 10 µg/mL | > 100 µM | 0.1 µg/mL (≈ 0.184 µM) | COC1C(CO)OC(n2c3ccccc3c3c4c(c5c6ccccc6[nH]c5c32)C(=O)N(NC=O)C4=O)C(O)C1O (configuration not stated) | –
22 | 6.25 µg/mL (≈ 16.4 µM) | > 100 µM | 3.5 µM | – | > 10 µg/mL | > 100 µM | > 10 µg/mL | O=C1NCc2c1c1c3cccc(Cl)c3[nH]c1c1[nH]c3c(Cl)cccc3c21 | –
23 | 3.1 µg/mL (≈ 5.57 µM) | > 100 µM | 3 µM | > 125 µM | > 10 µg/mL | 28.8 µM | 1 µg/mL (≈ 1.8 µM) | COC1C(CO)OC(n2c3c(Cl)cccc3c3c4c(c5c6cccc(Cl)c6[nH]c5c32)CNC4=O)C(O)C1O (configuration not stated) | –
